# This is a sample that favours compounds with a hit; in the whole collection about 2.9% have one here.
# TRPC6 inh: mouse TRPC6 channel inhibition; HEK293-TRPC6, membrane potential dye, ACh-evoked depolarization; hits give low values; actives 1.1% (n = 310,000); B-score at 10 µM; Q61143;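 active = B-score under library mean minus 3 SD, initial fluorescence not abnormally high, positive integrated signal ratio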;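 note: B-score derived from integrated fluorescence ratio over the kinetic read; more negative B-score means stronger inhibition of depolarization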
# Target sequence (Q61143 whole entry, looked up): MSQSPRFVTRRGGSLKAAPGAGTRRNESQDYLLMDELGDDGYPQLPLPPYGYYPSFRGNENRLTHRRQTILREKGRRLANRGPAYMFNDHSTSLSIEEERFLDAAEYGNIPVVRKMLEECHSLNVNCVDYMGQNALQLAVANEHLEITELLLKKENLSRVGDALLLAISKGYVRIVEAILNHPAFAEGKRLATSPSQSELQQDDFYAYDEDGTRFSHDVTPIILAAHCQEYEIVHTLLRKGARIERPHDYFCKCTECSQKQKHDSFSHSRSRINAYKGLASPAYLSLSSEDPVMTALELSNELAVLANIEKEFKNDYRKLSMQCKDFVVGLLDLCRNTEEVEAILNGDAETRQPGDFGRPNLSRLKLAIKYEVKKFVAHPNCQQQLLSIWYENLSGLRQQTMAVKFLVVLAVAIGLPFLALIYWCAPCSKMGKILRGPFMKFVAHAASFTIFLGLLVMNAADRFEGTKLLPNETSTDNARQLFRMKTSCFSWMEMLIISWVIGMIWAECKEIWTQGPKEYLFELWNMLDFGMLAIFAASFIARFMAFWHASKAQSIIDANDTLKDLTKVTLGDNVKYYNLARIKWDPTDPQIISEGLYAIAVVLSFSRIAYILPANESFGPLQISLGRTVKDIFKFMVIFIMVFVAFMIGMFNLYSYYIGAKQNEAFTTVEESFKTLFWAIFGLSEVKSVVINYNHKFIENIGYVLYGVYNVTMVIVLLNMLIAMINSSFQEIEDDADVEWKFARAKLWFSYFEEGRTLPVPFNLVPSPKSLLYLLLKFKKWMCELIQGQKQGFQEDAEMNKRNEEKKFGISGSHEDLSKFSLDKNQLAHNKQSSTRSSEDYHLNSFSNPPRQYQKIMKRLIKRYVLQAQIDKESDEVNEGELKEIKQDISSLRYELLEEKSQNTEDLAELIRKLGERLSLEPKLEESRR
# TRPC6 activator: activates the mouse TRPC6 cation channel; Q61143; HEK293-TRPC6 membrane potential dye fluorescence; hits give high values; B-score at 10 µM; actives 0.13% (n = 310,000);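 active = B-score of the integrated fluorescence ratio above library mean plus 3 SD, and starting fluorescence ratio within library mean plus 5 SD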;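 note: higher score means more depolarization so channel activation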
# TRPC4 act: opens the mouse TRPC4 cation channel; Q9QUQ5; actives 0.49% (n = 310,000); HEK293 TRPC4beta/mu-opioid, Fluo4 calcium fluorescence; hits give high values; B-score at 10 µM; AID 2237;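 active = B-score above 5 SD of library B-scores, and initial fluorescence ratio not above library mean plus 5 SD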;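 note: positive B-score marks a calcium rise read as TRPC4 activation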
#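 Assay system: HEK293 cells stably co-expressing mouse TRPC4beta and mu-opioid receptor / Timing: Fluo4 dye loading 45 min at room temperature, 110 s recording / Signal: Fluo4 calcium-sensitive dye fluorescence, kinetic, 1 Hz baseline / Read-out: integrated baseline-normalised fluorescence ratio, converted to per-well B score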
# Kir21 block: Kir2.1 (mouse) channel inhibition | P35561 | HEK293-Kir2.1, FluxOR thallium flux fluorescence; hits give low values | B-score at 10 µM | actives 0.85% (n = 310,000) | AID 1672;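 active = fluorescence ratio B-score at or below minus 3 SD of library scores, with starting-brightness B-score within 2 SD, cut at about -4.2 in these data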;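 note: channel flux triggered by added potassium and thallium sulfate stimulus; B-score of peak minus minimum fluorescence over baseline after thallium stimulus; more negative B-score means stronger Kir2.1 block with less thallium influx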
# TRPC4 PAM: allosteric potentiators of mouse TRPC4 channel. actives 0.42% (n = 310,000). HEK293 TRPC4beta/mu-opioid, DAMGO EC20, Fluo-4 Ca2+ flux; hits give high values. B-score at 10 µM. AID 2227;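 active = B-score of calcium response area above 5 SD of library B-scores, with initial fluorescence ratio within 5 SD of library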;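 note: B-score of integrated fluorescence ratio over time as area under calcium response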
# TRPC4 inh: TRPC4 (mouse) channel inhibition; Q9QUQ5; HEK293 TRPC4beta/mu-opioid, DAMGO-evoked Fluo4 calcium flux; hits give low values; B-score at 10 µM; actives 0.39% (n = 300,000); AID 2247;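 active = B-score over 3 SD under the library average, no early fluorescence shift, positive overall ratio signal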
#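 System: stable TRPC4beta/mu-opioid receptor HEK293 cells; Dosing: single-point compound dosing; Measured by: Fluo4 Ca2+ flux fluorescence; Read-out basis: per-well B score of integrated baseline-normalized Fluo4 ratio.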
# TRPC4 sel inh 2: mouse TRPC4 off-target activity of TRPC6 inhibitors, second screen. shares compounds with TRPC6 inh. HEK293 TRPC4/MOR, membrane potential dye fluorescence; channel activated by saturating DAMGO dose. inhibition, % at 10 µM. actives 42% (n = 920). AID 2776;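 active = compounds whose fluorescence signal differed from control wells by over 3 SD, either direction, in both duplicate plates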
# TRPC4 spec: mouse TRPC4 off-target activity of TRPC6 inhibitors; shares compounds with TRPC6 inh; HEK293 TRPC4/mu-opioid, membrane potential fluorescence; activity change, negative = inhibition, % at 10 µM; actives 61% (n = 920); AID 2777;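 active = rise or fall in signal beyond 3 SD of buffer-only wells in both replicate plates, either sign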;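 note: integrated kinetic ratio of fluorescence range over baseline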
# HEK293 MPD ctr 2-1: second check of TRPC6 inhibitor effects in parental HEK293 cells | parental HEK293 membrane potential dye fluorescence; maximal acetylcholine challenge after compound addition | actives 31% (n = 920) | shares compounds with TRPC6 inh | signal change vs control, % at 10 µM;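 active = membrane potential signal moving either way by over 3 SD of the maximum-effect control, in both duplicate plates, meaning non-specific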
# HEK293 MPD ctr-1: checks TRPC6 inhibitor effects in parental HEK293 cells; shares compounds with TRPC6 inh; parental HEK293 membrane potential dye fluorescence; membrane potential signal change, % at 10 µM; actives 60% (n = 920);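 active = membrane potential signal shifting up or down by more than 3 SD of buffer-only wells, on both duplicate plates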
# HEK293 MPD ctr-2: parental HEK293 nonspecific activity of TRPC6 modulators; shares compounds with TRPC6 inh; membrane potential dye fluorescence; membrane potential signal change, % at 10 µM; actives 51% (n = 2,400);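 active = membrane potential signal moves up or down beyond 5 SD from buffer-only wells, on both duplicate plates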
# HEK293 MPD ctr 2-2: second counter-screen for TRPC6 modulators: effect in parental HEK293 cells | inhibition, % at 10 µM | membrane potential dye fluorescence; after compound, maximal acetylcholine stimulation | AID 488926 | shares compounds with TRPC6 inh | actives 14% (n = 2,400);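 active = membrane potential signal drops by more than 5 SD from the mean control signal, in both duplicate plates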;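 note: plate controls were acetylcholine ECmax control wells for no effect and buffer only wells for full effect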
# TRPC4/MOR mod: selectivity of TRPC6 modulators against mouse TRPC4; HEK293 TRPC4/mu-opioid, membrane potential fluorescence; percent change from control (negative = decrease, positive = increase), % at 10 µM; AID 488927; actives 69% (n = 2,400); shares compounds with TRPC6 inh;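 active = membrane potential signal moved up or down beyond 5 SD of buffer control wells, in both duplicate plates, actives on both sides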;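 note: plate controls were assay buffer wells for no effect and DAMGO maximal-effect wells for full effect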
# TRPC4/MOR inh 2: mouse TRPC4 off-target activity of TRPC6 modulators, second screen. shares compounds with TRPC6 inh. inhibition, % at 10 µM. HEK293 TRPC4/mu-opioid, membrane potential dye fluorescence; stimulated with maximal-effect DAMGO. actives 55% (n = 2,400);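 active = drop in membrane potential signal beyond 5 SD of the control wells in both duplicate plates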;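 note: TRPC4 counter screen for TRPC6 hits run under conditions tuned for TRPC6 not TRPC4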
# TRPC6 block conf: mouse TRPC6 inhibitor confirmation. shares compounds with TRPC6 inh. HEK293-TRPC6, membrane potential dye, ACh-evoked depolarization. inhibition, % at 10 µM. actives 43% (n = 3,300);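 active = fluorescence ratio falls more than 5 SD below the full-stimulation control mean, in both duplicate runs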;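 note: integrated fluorescence ratio of peak minus minimum over baseline after agonist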
# TRPC6 act conf: mouse TRPC6 activator confirmation; activation, % at 10 µM; AID 488961; shares compounds with TRPC6 inh; HEK293-TRPC6 membrane potential dye fluorescence, FDSS; actives 11% (n = 2,800);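 active = ratio signal rise beyond 5 SD above unstimulated control wells' mean, seen in both duplicate runs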;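 note: plate controls were buffer EC0 wells for no effect and acetylcholine ECmax response for full effect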
# * hit, by the source's call; i = inactive; . = no result shown.
SMILES,TRPC6 inh,TRPC6 activator,TRPC4 act,Kir21 block,TRPC4 PAM,TRPC4 inh,HEK293 MPD ctr-2,HEK293 MPD ctr 2-2,TRPC4/MOR mod,TRPC4/MOR inh 2,TRPC6 block conf,TRPC6 act conf,others
Clc1ccccc1CNCC1CCCO1 (centres undefined),i,i,i,-0.25,i,i,.,.,.,.,.,.,
CC(C)Sc1nc2c(c(=O)[nH]c(=O)n2C)n1CC(O)COc1ccccc1 (centres undefined),-5.8*,i,i,1.1,i,i,i,i,10%*,i,66%*,i,
CCOC(=O)c1c(NC(=O)Cc2ccccc2)sc2c1CCN(C)C2,i,i,i,-2.8,i,i,.,.,.,.,.,.,
O=C(c1cccs1)N1CCN(C23CC4CC(CC(C4)C2)C3)CC1,-6.3*,i,i,0.47,i,i,114%*,i,18%*,i,44%*,.,
Cc1cccc(C)c1OCC(=O)Nc1ccccc1N1CCCCC1,i,i,i,1.1,i,i,.,.,.,.,.,.,
COC(=O)CCC(=O)Nc1ccc(Cl)c(Cl)c1,i,i,i,-0.63,i,i,.,.,.,.,.,.,
O=C(C1CC1)N1CCCC(c2ccc(Cl)cc2)=N1,-7*,i,i,-0.1,i,i,.,.,.,.,i,.,TRPC4 sel inh 2=i;TRPC4 spec=9.6%*;HEK293 MPD ctr 2-1=i;HEK293 MPD ctr-1=5.5%*
COc1cc2nc(N3CCNCC3)nc(N)c2cc1OC,-11*,i,i,-0.03,i,i,-246%*,92%*,-38%*,53%*,64%*,i,
COC(=O)c1sc(N2CCCCC2)c(C#N)c1N,i,i,i,0.95,i,i,.,.,.,.,.,.,
O=C(c1cccc(Cl)c1)N(Cc1cccs1)C1CCS(=O)(=O)C1 (centres undefined),i,i,i,-0.01,i,i,.,.,.,.,.,.,
O=C(CCN1CCCCO1)N1CCCC(Nc2ccc(F)c(F)c2)C1 (centres undefined),-5.8*,i,i,0,i,i,i,i,8.5%*,i,46%*,.,

# Screening data: PubChem, Johns Hopkins Ion Channel Center
